Experimental data published in ChEMBL document CHEMBL5329184, “Design, synthesis, electrochemistry and anti-trypanosomatid hit/lead identification of nitrofuranylazines” (RSC Med Chem, 2023).

Legend:
[1] = test system: Leishmania major; assay: Antileishmanial activity against Leishmania major IR-173 amastigote assessed as inhibition of parasite growth incubated for 72 hrs by resazurin staining based analysis; conditions: IR-173, 72 h
[2] = test system: Leishmania major; assay: Antileishmanial activity against Leishmania major IR-173 promastigotes assessed as inhibition of parasite growth incubated for 48 hrs by resazurin staining based analysis; type: functional, organism-based; conditions: IR-173, 48 h
Procedure, shortened: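 Logarithmic-phase promastigotes (1.25 × 10^6 cells per mL) grown in supplemented M199 with 10% FBS, pH 7.3–7.4, 26 °C. […] 48 h at 26 °C, then resazurin 24 h in the dark. Absorbance 570 minus 600 nm. IC50 by non-linear regression, mean ± SD of three biological replicates.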

[3] = test system: Leishmania donovani; assay: Antileishmanial activity against Leishmania donovani MHOM/IN/95/9515 promastigotes assessed as inhibition of parasite growth incubated for 48 hrs by resazurin staining based analysis; type: functional, organism-based; conditions: MHOM/IN/95/9515, 48 h
[4] = test system: Leishmania donovani; assay: Antileishmanial activity against Leishmania donovani MHOM/IN/95/9515 amastigote assessed as inhibition of parasite growth incubated for 72 hrs by resazurin staining based analysis; conditions: MHOM/IN/95/9515, 72 h
[5] = Selectivity index, ratio of IC50 for cytotoxicity against African green monkey Vero cells assessed as inhibition of cell growth to IC50 for antitrypanosomal activity against Trypanosoma cruzi epimastigotes assessed as parasite growth inhibition; type: toxicity, cell-based; conditions: read-out: Ratio IC50
[6] = in vitro; conditions: monkey, Vero cells
[7] = in vitro; conditions: monkey, Vero cells; remark: listed apart in the source
[8] = test system: Trypanosoma cruzi; assay: Antitrypanosomal activity against bloodstream Trypanosoma cruzi trypomastigotes infected in African green monkey Vero cells assessed as parasite growth inhibition incubated for 48 hrs by resazurin assay
[9] = Selectivity index, ratio of IC50 for cytotoxicity against human THP-1 cells assessed as inhibition of cell growth to IC50 for antileishmanial activity against Leishmania donovani MHOM/IN/95/9515 amastigote assessed as inhibition of parasite growth; type: functional
[10] = in vitro; conditions: monkey, Vero cells; remark: listed apart in the source
[11] = test system: Leishmania major; assay: Selectivity index, ratio of IC50 for antileishmanial activity against Leishmania major IR-173 promastigotes assessed as inhibition of parasite growth to IC50 for antileishmanial activity against Leishmania major IR-173 amastigote assessed as inhibition of parasite growth; type: functional
[12] = in vitro; conditions: monkey, Vero cells; remark: listed apart in the source
[13] = test system: Trypanosoma cruzi; assay: Selectivity index, ratio of IC50 for antitrypanosomal activity against Trypanosoma cruzi epimastigote assessed as parasite growth inhibition to IC50 for antitrypanosomal activity against Trypanosoma cruzi trypomastigotes assessed as parasite growth inhibition; type: functional
[14] = Selectivity index, ratio of IC50 for cytotoxicity against human THP-1 cells assessed as inhibition of cell growth to IC50 for antitrypanosomal activity against Trypanosoma cruzi trypomastigotes assessed as parasite growth inhibition; type: functional
[15] = Selectivity index, ratio of IC50 for cytotoxicity against African green monkey Vero cells assessed as inhibition of cell growth to IC50 for antitrypanosomal activity against Trypanosoma cruzi trypomastigotes assessed as parasite growth inhibition; type: toxicity, cell-based; conditions: read-out: Ratio IC50
[16] = test system: THP-1; assay: cells; type: functional, cell-based; conditions: Homo sapiens, THP-1, 72 h
[17] = test system: Trypanosoma cruzi; assay: Antitrypanosomal activity against Trypanosoma cruzi epimastigotes assessed as parasite growth inhibition incubated for 48 hrs by resazurin staining based analysis; type: functional, organism-based
[18] = test system: Leishmania donovani; assay: Selectivity index, ratio of IC50 for antileishmanial activity against Leishmania donovani MHOM/IN/95/9515 promastigotes assessed as inhibition of parasite growth to IC50 for antileishmanial activity against Leishmania donovani MHOM/IN/95/9515 amastigote assessed as inhibition of parasite growth; type: functional

SMILES | IC50 [1] | IC50 [2] | IC50 [3] | IC50 [4] | selectivity ratio [5] | selectivity ratio [6] | selectivity ratio [7] | IC50 [8] | Ratio IC50 [9] | selectivity ratio [10] | Ratio IC50 [11] | selectivity ratio [12] | Ratio IC50 [13] | Ratio IC50 [14] | selectivity ratio [15] | IC50 [16] | IC50 [17] | Ratio IC50 [18]
O=C1OCCN1/N=C/c1ccc([N+](=O)[O-])o1 [FURAZOLIDONE] | 5.61 µM | 0.34 µM | 0.28 µM | 2.7 µM |  |  |  |  |  |  |  |  |  |  |  |  |  | 
O=[N+]([O-])c1ccc(/C=N/N=C/c2ccc([N+](=O)[O-])o2)cc1 | 7.9 µM | 0.7 µM | 0.7 µM | 0.53 µM | 4 | 17 | 1 | 0.78 µM | 32 | 17 | 0.09 | 22 | 3.37 | 21 | 15 | 16.8 µM | 2.63 µM | 1.32
COc1ccc(/C=N/N=C/c2ccc([N+](=O)[O-])o2)cc1 | > 10 µM | 0.89 µM | 1.16 µM | 2.28 µM | 10 | 57 |  | 6.14 µM | 44 | 44 |  | 22 | 0.8 | 16 | 8 | > 100 µM | 4.92 µM | 0.51
O=[N+]([O-])c1ccc(/C=N/N=C/c2ccc(OCc3ccccc3)cc2)o1 | > 10 µM | 0.45 µM | 1.61 µM | 0.25 µM | 1 | 222 |  | > 10 µM | 400 | 62 |  | 400 |  |  |  | > 100 µM | 95.2 µM | 6.44
O=[N+]([O-])c1ccc(/C=N/N=C/c2ccc(O)cc2)o1 | > 10 µM | 0.64 µM | 1.02 µM | 2.7 µM | 3 | 29 |  | 1.74 µM | 17 | 18 |  | 7 | 4.2 | 27 | 11 | 46.2 µM | 7.3 µM | 0.38
O=[N+]([O-])c1ccc(/C=N/N=C/c2ccc(Br)cc2)o1 | 0.63 µM | 0.75 µM | 3.56 µM | 6.41 µM | 2 | 133 | 159 | > 10 µM | 16 | 28 | 1.19 | 16 |  |  |  | > 100 µM | 46.1 µM | 0.56
O=[N+]([O-])c1ccc(/C=N/N=C/c2ccccc2)o1 | > 10 µM | 1.19 µM | 1.45 µM | > 10 µM | 2 | 14 |  | 2.31 µM |  | 11 |  |  | 3.32 | 42 | 7 | > 100 µM | 7.66 µM | 
O=Cc1ccc([N+](=O)[O-])o1 | 5.6 µM | 7.94 µM | > 10 µM | 2.68 µM |  | 2 | 3 | > 10 µM | 30 |  | 1.42 |  |  |  |  | 80.9 µM | > 10 µM | 
C(=N\N=C\c1ccco1)/c1ccc(OCc2ccccc2)cc1 | > 10 µM | > 10 µM | > 10 µM | > 10 µM |  |  |  | > 10 µM |  |  |  |  |  |  |  |  | > 10 µM | 
O=[N+]([O-])c1ccc(/C=N/N=C/c2ccc(O)cc2)s1 | > 10 µM | 2.22 µM | 1.66 µM | 0.34 µM |  | 15 |  | 3.04 µM | 67 | 20 |  | 97 |  | 8 | 11 | 22.9 µM | > 10 µM | 4.88
O=[N+]([O-])c1ccc(/C=N/N=C/c2ccco2)cc1 | > 10 µM | > 10 µM | > 10 µM | > 10 µM |  |  |  | > 10 µM |  |  |  |  |  |  |  |  | > 10 µM | 
O=[N+]([O-])c1ccc(/C=N/N=C/c2ccc(F)cc2)o1 | 3.69 µM | 0.73 µM | 1.18 µM | > 10 µM | 13 | 65 | 13 | 1.95 µM |  | 40 | 0.2 |  | 1.83 | 51 | 24 | 63.4 µM | 3.56 µM | 
O=[N+]([O-])c1ccc(/C=N/N=C/c2ccc(Cl)cc2)o1 | 2.47 µM | 0.42 µM | 0.67 µM | > 10 µM | 41 | 238 | 40 | 3.05 µM |  | 149 | 0.17 |  | 0.79 | 33 | 33 | > 100 µM | 2.41 µM | 
O=C(Cn1ccnc1[N+](=O)[O-])NCc1ccccc1 [BENZNIDAZOLE] |  |  |  |  |  |  |  | 4.79 µM |  |  |  |  |  | 21 | 21 | > 100 µM |  | 
O=[N+]([O-])c1ccc(/C=N/N=C/c2ccc(OCc3ccccc3)cc2)s1 | > 10 µM | 4.39 µM |  |  |  | 23 |  |  |  |  |  |  |  |  |  | > 100 µM |  | 
NC(=O)N/N=C/c1ccc([N+](=O)[O-])o1 [NITROFURAZONE] | > 10 µM | 1.85 µM | 1.85 µM | 1.69 µM | 13 | 54 |  | 2.23 µM |  | 54 |  | 59 | 3.5 | 45 | 45 | > 100 µM | 7.83 µM | 1.09
O=[N+]([O-])c1ccc(/C=N/N=C/c2ccccc2)s1 | > 10 µM | 1.43 µM | 0.93 µM | 7.26 µM | 5 | 29 |  | 2.5 µM | 14 | 45 |  | 6 | 3.68 | 40 | 17 | > 100 µM | 9.21 µM | 0.13
Cc1ccc(/C=N/N=C/c2ccc([N+](=O)[O-])o2)cc1 | > 10 µM | 0.42 µM | 0.76 µM | > 10 µM | 27 | 238 |  | 4.04 µM |  | 132 |  |  | 0.91 | 25 | 25 | > 100 µM | 3.69 µM | 
O=[N+]([O-])c1ccc(/C=N/N=C/c2ccc(F)cc2)s1 | > 10 µM | 3.79 µM | 2 µM | > 10 µM |  | 26 |  | 6.56 µM |  | 50 |  |  |  | 15 | 15 | > 100 µM | > 10 µM | 
O=Cc1ccc([N+](=O)[O-])s1 | > 10 µM | 3.75 µM | 5.07 µM | > 10 µM |  | 3 |  | 1.62 µM |  | 2 |  |  |  | 16 | 8 | 26.7 µM | > 10 µM | 
